Bioassay records (PubChem)
Only some compounds are listed: those with a hit (about 27% of all), similar ones and a draw of the others.
Cav3 T inh = blocks human Cav3.2 T-type calcium channel; O95180; Cav3.2-expressing cells, Fluo-4 calcium fluorescence FDSS; active compounds read low; B-score at 10 µM; actives 4% (n = 100,000);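 active = single-dose well whose peak fluorescence ratio is a statistical outlier from its plate by either plate-standardised score or position-corrected B-score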
CYP2C9 act = CYP2C9 (human) activation | recombinant CYP2C9, luciferin-H conversion, luminescence; active compounds read high; factor 1 = untreated enzyme, 0 = blocked | P11712 | actives 1.4% (n = 96,000) | activation factor at 5 µM;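 active = activation factor of 2 or more for CYP2C9 at a 5 µM dose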;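 also: 0 = sulfaphenazole-blocked wells and 1 = vehicle-only wells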
Target sequence (P11712 whole entry, looked up): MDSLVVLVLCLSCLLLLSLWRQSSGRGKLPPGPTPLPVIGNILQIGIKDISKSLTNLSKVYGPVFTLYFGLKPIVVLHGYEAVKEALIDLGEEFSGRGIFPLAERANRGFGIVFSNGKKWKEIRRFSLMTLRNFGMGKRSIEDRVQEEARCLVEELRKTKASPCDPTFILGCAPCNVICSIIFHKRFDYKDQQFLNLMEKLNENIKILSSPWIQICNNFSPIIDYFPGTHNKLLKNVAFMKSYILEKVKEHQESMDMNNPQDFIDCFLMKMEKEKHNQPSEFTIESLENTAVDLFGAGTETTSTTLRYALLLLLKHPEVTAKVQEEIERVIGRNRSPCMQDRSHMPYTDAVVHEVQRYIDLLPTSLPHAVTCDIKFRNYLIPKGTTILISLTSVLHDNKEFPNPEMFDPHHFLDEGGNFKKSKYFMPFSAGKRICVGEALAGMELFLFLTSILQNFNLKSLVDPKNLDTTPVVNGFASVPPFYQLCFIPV
CYP2C19 inh = inhibitors of human CYP2C19 | CYP2C19 Supersomes, luciferin-H EGE luminescence, 30 min | inhibition, % at 5 µM | actives 21% (n = 96,000);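 active = CYP2C19 inhibition above a set limit at 5 µM in the primary screen, cut at about 50% in these data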;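 also: plate controls were negative control wells for no effect and 2.5 mM tranylcypromine positive control for full effect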
CYP2C9 inh = inhibitors of human CYP2C9; CYP2C9 Supersomes, luciferin-H conversion, luminescence; inhibition, % at 5 µM; actives 20% (n = 96,000); AID 777;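 active = blocking of liver enzyme CYP2C9 beyond about 50% at 5 µM, limit read from the data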
Rev-RRE block = inhibitors of HIV-1 Rev-RRE RNA interaction | inhibition, % at 8 µM | P05866 | Rev peptide-RRE RNA binding, FRET | actives 0.79% (n = 97,000);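 active = inhibition above the screen-wide mean plus 3 SD, cut at about 35% in these data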;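 also: 0% = median DMSO wells and 100% = median Neomycin B control wells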
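Assay system: Labelled RRE RNA duplex and labelled Rev peptide | Times: 5 min preincubation and 15 min binding, 25 °C | Detection: FRET, ex 480 nm, em 540 and 671 nm | Evaluation: % inhibition of FRET ratio versus controls | Benchmarks: DMSO wells as 0% and neomycin B wells as 100% inhibition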
CYP2C19 act = cytochrome P450 2C19 (human) activation | activation factor at 5 µM | AID 1025 | recombinant CYP2C19, luciferin-H EGE luminescence; active compounds read high; 0 = fully inhibited enzyme, 1 = untreated enzyme | 96,000 tested, under 10 active;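 active = activation factor of at least 2 at 5 µM in the primary screen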;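 also: 0 = wells with 2.5 mM tranylcypromine and 1 = vehicle-only wells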
The depositor's hits bear a star; . = no result given.

SMILES	Cav3 T inh	CYP2C9 act	CYP2C19 inh	CYP2C9 inh	Rev-RRE block	CYP2C19 act
C=CCc1ccccc1OCC(CN1CCCCC1)OC(C)=O (configuration not stated)	-0.459	1	52.6*	-0.5	7.4	0.5
CC(C)N(Cc1nc(-c2ccccc2)no1)S(=O)(=O)c1ccccc1	-3.67	0.3	58.4*	67.5*	16.6	0.4
O=C(c1cnn(-c2ccccc2)c1-n1cccc1)N1CCN(C2CCCCC2)CC1	0.144	.	.	.	.	.
COCCNC(=O)CCCCCn1c(=S)[nH]c2ccccc2c1=O	-0.22	1.1	1.0	-14.5	5.7	1
CCc1ccc(C(=O)COC(=O)CNC(=O)CNC(=O)Cc2ccccc2)cc1	0.715	1	12.9	0.0	8.6	0.9
COc1ccccc1-n1c(C)nnc1SCC(=O)Nc1cccc(C(C)=O)c1	0.641	0.7	25.2	31.4	1.7	0.7
COc1ccc(C(=O)Nc2ccc(N3CCOCC3)cc2)cc1OC	-0.0451	0.8	58.5*	19.0	-5.7	0.4
CCn1nnnc1NCc1ccc(N2CCCC2)cc1	.	0.2	79.3*	81.4*	.	0.2
Cc1cccc(NC(=S)NNC(=S)NCc2ccccc2)c1	-0.816	0.4	11.5	59.9*	2.7	0.9
Cc1nn(Cc2ccccc2)c2c1C(c1ccncc1)C(C#N)=C(N)O2 (configuration not stated)	.	0	91.5*	99.5*	.	0.1
Cc1ccsc1/C=C1\CCc2ccccc2C1=O	-0.377	0.1	92.9*	87.4*	12.6	0.1
O=C1c2ccccc2C(=O)N1OCc1ccc(Cl)cc1	0.387	1.1	63.9*	-12.6	3.8	0.4
CN1c2ccccc2-c2nc3ccccc3n2C1c1ccncc1 (configuration not stated)	0.606	0	95.8*	95.1*	2.4	0
O=C1CC(c2ccsc2)c2cc3c(cc2N1)OCCO3 (configuration not stated)	1.09	0.6	20.6	41.7	.	0.8
O=C(c1cccs1)[C@@H]1[C@@H]2C(=O)N(Cc3ccc4c(c3)OCO4)C(=O)[C@@H]2C2c3ccccc3C=CN21 (some centres not stated)	.	0.4	30.1	63.9*	19.9	0.7
N#CCCSc1ccccc1NC(=O)c1ccc(S(=O)(=O)N2CCCC2)cc1	-0.0704	0.2	19.2	75.6*	7.8	0.8
Cc1cc(Nc2cc(C(=O)O)ccc2C)n2ncnc2n1	0.0221	1	-2.2	0.7	9.8	1
CCCCN(CCCC)c1cc(C)nc(-c2ccccc2O)n1	0.00839	0.8	4.9	23.7	9.2	1
NC(=O)CSc1nnc(C2CC2)n1Cc1ccccc1	0.73	1	-4.7	4.1	3.9	1
O=C1CCCCCC1C1(O)C(=O)Nc2ccccc21 (configuration not stated)	0.00123	1.3	-12.3	-26.5	4.7	1.1
COc1cc(C2c3c(oc4ccccc4c3=O)C(=O)N2Cc2ccncc2)ccc1O (configuration not stated)	0.526	0.3	47.4	73.2*	-1.4	0.5
CC(=C/c1ccco1)/C=N/N1CCN(c2ccccc2)CC1	-0.0653	0.8	55.2*	18.4	4.6	0.4
O=c1nc(NCc2ccco2)sc2ncccc12	0.13	0.9	-8.8	6.8	5.7	1.1
COC(=O)c1nc(-c2ccc(C)cc2)oc1N(C)C	0.496	2.4*	14.9	-144.5	2.5	0.9
C#CC[N+](C)(C)C(C#Cc1ccccc1)CC=C (configuration not stated)	0.355	1	-8.1	2.9	2.3	1.1
SMILES	Cav3 T inh	CYP2C9 act	CYP2C19 inh	CYP2C9 inh	Rev-RRE block	CYP2C19 act
Cc1ccc(-c2nc3cnccn3c2Nc2c(C)cccc2C)o1	-3.34	0.4	99.2*	63.2*	13.2	0
Cc1noc(/C=C/N(C)C)c1S(=O)(=O)N1CCCC(C(=O)NCc2cccs2)C1 (configuration not stated)	1.22	0.3	30.4	67.9*	1.3	0.7
COc1cc(C2NC(=O)NC(C)=C2C(=O)OC(C)(C)C)ccc1OCC(N)=O (configuration not stated)	-0.234	0.9	-9.7	8.3	7.8	1.1
COc1ccc(OC)c(N=c2oc3c(OC)cccc3cc2C(=O)NCc2ccco2)c1	-1.24	0.5	45.0	50.3*	.	0.6
Cn1c(Cl)cnc1C(O)c1ccccc1 (configuration not stated)	0.603	0.9	11.8	8.1	3.7	0.9
CC(C)(Oc1ccc(Cl)cc1)C(=O)NCc1ccco1	-2.24	0.5	11.4	51.6*	1.4	0.9
Cc1cccc(CC(Cc2nc3ccccc3[nH]2)c2nc3ccccc3[nH]2)c1 (configuration not stated)	-7.09*	0.1	92.6*	87.5*	11.6	0.1
